This note sets out measurements from ChEMBL document CHEMBL5352503, “Nonpeptidic Oxazole-Based Prolyl Oligopeptidase Ligands with Disease-Modifying Effects on α-Synuclein Mouse Models of Parkinson's Disease” (J Med Chem, 2023).

Data set [1] has as its system HEK293. As to the kind of experiment: Cytotoxicity against HEK293 cells assessed as cell viability at 1 to 100 uM incubated for 24 hrs by MTT assay. As to conditions: human, hek293, 24 h, dose 1-100 µM. Type of data set: toxicity, cell-based. A general note: Formazan colour is commonly taken as a measure of viable cells.
In data set [2] the test system is Mus musculus. As to the kind of experiment: Upregulation of LC3B-II level in C57BL/6JRccHsd mouse brain at 10 mg/kg, ip measured after 45 mins by Western blot analysis. Type of data set: functional, organism-based. The method in brief:
(§1)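 Mice given 10 mg/kg i.p. in 5% Tween-20 in 0.9% NaCl, with vehicle-injected controls. Brains collected 45 min after injection. Homogenates analysed by Western blot for pPP2A, PP2A and LC3BII, with OD normalized to β-actin or vinculin.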

Data set [3] in a line: Drug elimination in C57BL/6JRccHsd mouse brain at 10 mg/kg, ip measured at 180 mins by LC-MS analysis. It counts as ADME, organism-based. Conditions: in vivo, 3 h. The method in brief:
(§2)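 Male C57BL/6JRCcHsd mice, 10 weeks old, dosed 10 mg/kg i.p. in 5% Tween-20 in 0.9% NaCl. Brains collected at 15, 30, 45, 60, 120 and 180 min. Brain compound concentration measured by LC-MS, and AUC0–180 min calculated.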

Data set [4] relates to Mus musculus. As to the kind of experiment: Downregulation of alpha-syn oligomer in C57BL/6JRccHsd mouse substantia nigra pars compacta injected with AAV2-CBA-alpha-synuclein virus at 10 mg/kg/day, ip administered for 2 weeks by optical density based analysis. Type of data set: functional, organism-based. The method in brief:
(§3)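 Unilateral AAV2-CBA-αSyn was injected above the SNpc of male C57BL/6JRCcHsd mice. Dosing at 10 mg/kg/day i.p. by Alzet minipump began 4 weeks after injection. Brain sections were immunostained for oligomer-specific αSyn and optical density was measured in striatum and SNpc, with n = 7–9/group, reported as mean ± SEM.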

The nature of data set [5]: Permeability of the compound across blood brain barrier in C57BL/6JRccHsd mouse at 1.86 uM, ip measured at 15 mins by LC-MS analysis. Type of data set: ADME, organism-based. Conditions: 0.25 h. The method in brief:
as §2

Data set [6] relates to Mus musculus. Put plainly: Upregulation of total PP2Ac level in C57BL/6JRccHsd mouse brain at 10 mg/kg, ip measured after 45 mins by Western blot analysis. Type of data set: functional, organism-based. The method, boiled down: as §1
The test system of data set [7] is Mus musculus. As to the kind of experiment: Neuroprotective activity against AAV2-CBA-alpha-synuclein virus vector injected C57BL/6JRccHsd mouse model of Parkinson's disease assessed as change in tyrosine hydroxylase positive dopaminergic neuron immunoreactivity in striatum at 10 mg/kg/day, ip administered for 2 weeks by optical density based analysis. It counts as functional, organism-based.

The subject of data set [8] is HEK293. Put plainly: Activation of PP2A in HEK293 cells assessed as decrease in phosphorylated PP2Ac level at 10 uM incubated for 24 hrs by immunoblot analysis. It counts as cell-based. Conditions: Homo sapiens. The method in brief:
(§4)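 HEK-293 cells seeded 500,000/well, attached overnight, then exposed to compound (0.1% DMSO vehicle) for 4 or 24 h. Lysed in RIPA. Western blot with 30 μg protein on 4–20% gels, PVDF transfer, skim-milk block, primary antibody overnight at +4 °C. Detection by chemiluminescence, band OD normalized to β-actin or vinculin. pPP2Ac is the Tyr307-phosphorylated form.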
Background: A western blot detects proteins with antibodies after separation by electrophoresis.

For data set [9], the system named is HEK293. Put plainly: Activation of PP2A in HEK293 cells by measuring decrease in ratio between Tyr307 phosphorylated inactive PP2Ac to total PP2Ac at 1 uM incubated for 4 hrs by Western blot analysis. As to conditions: Homo sapiens, filed as activator. Type of data set: cell-based. The method, boiled down: as §4
The subject of data set [10] is Mus musculus. Put plainly: Neuroprotective activity against AAV2-CBA-alpha-synuclein virus vector injected C57BL/6JRccHsd mouse model of Parkinson's disease assessed as change in tyrosine hydroxylase positive dopaminergic neuron immunoreactivity in substantia nigra pars compacta at 10 mg/kg/day, ip administered for 2 weeks by optical density based analysis. Type of data set: functional, organism-based.

Data set [11] has as its system Mus musculus. Put plainly: Downregulation of alpha-syn oligomer expression in C57BL/6JRccHsd mouse striatum injected with AAV2-CBA-alpha-synuclein virus at 10 mg/kg/day, ip administered for 2 weeks by optical density based analysis. Type of data set: functional, organism-based. The method in brief: as §3
Data set [12] relates to HEK293. Put plainly: Induction of autophagic flux in HEK293 cells expressing GFP-LC3B-RFP at 10 uM incubated for 24 hrs by Hoechst staining based assay. Type of data set: functional, cell-based. Conditions: Homo sapiens.
Data set [13] relates to HEK293. Put plainly: Activation of PP2A in HEK293 cells assessed as increase in LC3B-II level at 10 uM incubated for 24 hrs by immunoblot analysis. It counts as cell-based. Conditions: Homo sapiens, filed as activator. The method, boiled down: as §4
Data set [14] concerns Mus musculus. As to the kind of experiment: Neuroprotective activity against AAV2-CBA-GFP injected C57BL/6JRccHsd mouse model of Parkinson's disease assessed as change in tyrosine hydroxylase positive dopaminergic neuron immunoreactivity in striatum at 10 mg/kg/day, ip administered for 2 weeks by optical density based analysis. Type of data set: functional, organism-based.

The next data set has as its system SH-SY5Y. As to the kind of experiment: Cytotoxicity against human SH-SY5Y cells assessed as cell viability at 1 to 100 uM incubated for 24 hrs by MTT assay. Type of data set: toxicity, cell-based. As to conditions: dose 1-100 µM.
A short description of data set [15]: Activation of PP2A in HEK293 cells by measuring decrease in ratio between Tyr307 phosphorylated inactive PP2Ac to total PP2Ac incubated for 4 hrs by Western blot analysis. It counts as cell-based. As to conditions: Homo sapiens, HEK293, 4 h. The method, boiled down:
as §4

Data set [16] has as its target Alpha-synuclein (Homo sapiens) (UniProt P37840). As to the kind of experiment: Inhibition of alpha-synuclein (unknown origin) dimerization transfected in mouse Neuro2a cells at 10 uM incubated for 4 hrs by Protein-fragment complementation assay. It counts as cell-based.
In data set [17] the test system is HEK293. As to the kind of experiment: Activation of PP2A in HEK293 cells assessed as increase in total PP2Ac level at 10 uM incubated for 4 hrs by immunoblot analysis. It counts as cell-based. As to conditions: Homo sapiens, filed as activator. The method, boiled down: as §4
Data set [18] deals with HEK293. Put plainly: Activation of PP2A in HEK293 cells assessed as increase in total PP2Ac level at 0.01 to 50 uM incubated for 4 hrs by Western blot analysis. It counts as cell-based. As to conditions: Homo sapiens, filed as activator, dose 0.01-50 µM. The method, boiled down:
as §4

Activity calls are given as the source filed them. The calls are words filed in the database; no cut-off is given here.

The term EC50 denotes the concentration at which the effect is half-maximal. `Cc1nc(CCCc2ccccc2)oc1N1CCC[C@H]1C#N`: the Activity result in the data set with HEK293 [1] and in the data set with SH-SY5Y was “Non-Toxic” throughout. Besides, the result in the data set with Mus musculus [2], in the data set on Mus musculus [6], in the data set with HEK293 [9], with Mus musculus [11], in the data set on HEK293 [12] and with HEK293 [13] was Active. Also, the result in the data set on HEK293 [17] and in the data set with HEK293 [18] was Active. Besides, the Drug excretion entry in data set [3] is listed as “Not Active”. Also, the result in the data set on Mus musculus [4], in the data set on Mus musculus [7], with HEK293 [8], in the data set with Mus musculus [10] and with Mus musculus [14] was inactive. Further, in data set [5], the pBBB entry is listed as “Permeable”. For the same molecule, the EC50 in [15] was 275 nM. The inhibition result in [16] was “Active”.
